Results published in ChEMBL document CHEMBL1153971, “Design, synthesis, biological evaluation and molecular modelling studies of novel quinoline derivatives against Mycobacterium tuberculosis” (Bioorg Med Chem, 2009).
Values after ≈ are worked out from the molar mass of the structure shown.

Tests used:
[1] = test system: Mycobacterium tuberculosis; experiment: Antimycobacterial activity against Mycobacterium tuberculosis H37Rv ATCC 27294 at 6.25 ug/mL by radiometric method; assay type: functional
[2] = test system: Mycobacterium tuberculosis; experiment: Antimycobacterial activity against Mycobacterium tuberculosis H37Rv ATCC 27294 assessed as growth index at 6.25 ug/mL after 6 days by radiometric method; assay type: functional
In short: (§1)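 M. tuberculosis H37Rv (ATCC 27294) in a BACTEC 460 radiometric culture. A single 6.25 µg/mL dose was given on day 1. Growth index was read daily from day 1 to day 9 against an untreated culture and an isoniazid-treated culture under identical conditions. Three independent readings were taken. Compounds were dissolved in DMSO.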

[3] = Cytotoxicity against human THP1 cells assessed as cell viability at 1 ug/100 mL after 24 hrs by MTT assay; assay type: cell-based; conditions: THP-1 cells, read-out: Activity
In short: (§2)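 Monocytic THP-1 cells were seeded at 10,000 cells/100 µL and cultured at 37 °C in 5% CO2. Compounds were added at 1 or 10 µg/100 µL, with medium plus DMSO as live control. After 24 or 72 h, MTT (stock 5 mg/mL) was added for 4 h, then isopropanol. Absorbance was read at 540 nm and reported as percent viability. Triplicates, mean of three readings.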

[4] = test system: Mycobacterium tuberculosis; experiment: Antimycobacterial activity against Mycobacterium tuberculosis H37Rv ATCC 27294 assessed as growth index at 6.25 ug/mL after 1 day by radiometric method; assay type: functional; in short: as §1
[5] = test system: Mycobacterium tuberculosis; experiment: Antimycobacterial activity against Mycobacterium tuberculosis H37Rv ATCC 27294 by radiometric method; assay type: functional
In short: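 MIC against H37Rv by the BACTEC radiometric method. Five concentrations were tested: 6.25, […], 1.56, 0.78 and 0.39 µg/mL. Compounds were dissolved in DMSO.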

[6] = test system: Mycobacterium tuberculosis; experiment: Antimycobacterial activity against Mycobacterium tuberculosis H37Rv ATCC 27294 assessed as growth index at 6.25 ug/mL after 3 days by radiometric method; assay type: functional; in short: as §1
[7] = Cytotoxicity against human THP1 cells assessed as cell viability at 10 ug/100 mL after 24 hrs by MTT assay; assay type: cell-based; conditions: THP-1 cells, read-out: Activity; in short: as §2
[8] = test system: Mycobacterium tuberculosis; experiment: Antimycobacterial activity against Mycobacterium tuberculosis H37Rv ATCC 27294 assessed as growth index at 6.25 ug/mL after 2 days by radiometric method; assay type: functional; in short: as §1
[9] = test system: Mycobacterium tuberculosis; experiment: Antimycobacterial activity against Mycobacterium tuberculosis H37Rv ATCC 27294 assessed as growth index at 6.25 ug/mL after 7 days by radiometric method; assay type: functional; in short: as §1
[10] = test system: Mycobacterium tuberculosis; experiment: Antimycobacterial activity against Mycobacterium tuberculosis H37Rv ATCC 27294 assessed as growth index at 6.25 ug/mL after 4 days by radiometric method; assay type: functional; in short: as §1
[11] = test system: Mycobacterium tuberculosis; experiment: Antimycobacterial activity against Mycobacterium tuberculosis H37Rv ATCC 27294 assessed as growth index at 6.25 ug/mL after 8 days by radiometric method; assay type: functional; in short: as §1
[12] = Cytotoxicity against human THP1 cells assessed as cell viability at 10 ug/100 mL after 72 hrs by MTT assay; assay type: cell-based; conditions: THP-1 cells, read-out: Activity; in short: as §2
[13] = test system: Mycobacterium tuberculosis; experiment: Antimycobacterial activity against Mycobacterium tuberculosis H37Rv ATCC 27294 assessed as growth index at 6.25 ug/mL after 9 days by radiometric method; assay type: functional; in short: as §1
[14] = test system: Mycobacterium tuberculosis; experiment: Antimycobacterial activity against Mycobacterium tuberculosis H37Rv ATCC 27294 assessed as growth index at 6.25 ug/mL after 5 days by radiometric method; assay type: functional; in short: as §1
[15] = Cytotoxicity against human THP1 cells assessed as cell viability at 1 ug/100 mL after 72 hrs by MTT assay; assay type: cell-based; conditions: THP-1 cells, read-out: Activity; in short: as §2
[16] = test system: Mycobacterium tuberculosis; experiment: Antimycobacterial activity against Mycobacterium tuberculosis H37Rv ATCC 27294 assessed as growth inhibition at 6.25 ug/mL after 7 to 9 days by radiometric method; assay type: functional; conditions: read-out: GI
In short: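 Single-concentration screen against H37Rv (ATCC 27294) by the BACTEC 460 radiometric method. Compound was added once at 6.25 µg/mL on day one. […] DMSO was the vehicle.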

`COc1nc2ccc(Br)cc2cc1C(c1ccccc1)n1nnnc1C` (centres undefined) gave an inhibition at 6.25 µg/mL [1] of 14%.
Compound `COC(=O)C(C(=O)N1CCN(c2cccc(C(F)(F)F)c2)CC1)C(c1ccccc1)c1cc2cc(Br)ccc2nc1OC` (centres undefined) has an inhibition at 6.25 µg/mL [1] of 8%.
`CCOC(=O)C1CCN(C(c2ccccc2)c2cc3cc(Br)ccc3nc2OC)CC1` (centres undefined) gave an inhibition at 6.25 µg/mL [1] of 16%.
In the case of `COc1nc2ccc(Br)cc2cc1C(c1ccccc1)N1CCCCC1` (centres undefined), the inhibition at 6.25 µg/mL [1] is reported as 53%.
Compound `COc1nc2ccc(Br)cc2cc1C(c1ccccc1)N1CCOCC1` (centres undefined) has an inhibition at 6.25 µg/mL [1] of 69%.
Work on `COC(=O)C(C(=O)N1CCOCC1)C(c1ccccc1)c1cc2cc(Br)ccc2nc1OC` (centres undefined) yielded an inhibition at 6.25 µg/mL [1] of 5%.
For `COC(=O)C(C(=O)N1CCCC1)C(c1ccccc1)c1cc2cc(Br)ccc2nc1OC` (centres undefined), the inhibition at 6.25 µg/mL [1] was 5%.
Compound `COC(=O)C(C(=O)N1CCCCC1)C(c1ccccc1)c1cc2cc(Br)ccc2nc1OC` (centres undefined) has an inhibition at 6.25 µg/mL [1] of 11%.
In the case of `COc1nc2ccc(Br)cc2cc1C(c1ccccc1)N1CCN(c2cccc(C(F)(F)F)c2)CC1` (centres undefined), the Growth_index [2] is reported as 0, the viability at 24 h, 1 ug/100 mL [3] is reported as 87% and the Growth_index [4] is reported as 1. For the same compound, the MIC [5] was 6.25 µg/mL (≈ 11.2 µM), the Growth_index [6] was 0 and the inhibition at 6.25 µg/mL [1] was 100%. It also gave a viability at 24 h, 10 ug/100 mL [7] of 97%, a Growth_index [8] of 0 and a Growth_index [9] of 0. The Growth_index [10] was 0, the Growth_index [11] was 0 and the viability at 72 h, 10 ug/100 mL [12] was 97%. The Growth_index [13] was 0, the Growth_index [14] was 0 and the viability at 72 h, 1 ug/100 mL [15] was 100%. The inhibition of growth at 6.25 µg/mL [16] was 100%.
Work on `COc1nc2ccc(Br)cc2cc1C(c1ccccc1)n1ccc2ccccc21` (centres undefined) yielded an inhibition at 6.25 µg/mL [1] of 8%.
In the case of `COc1nc2ccc(Br)cc2cc1C(c1ccccc1)n1cnc([N+](=O)[O-])c1` (centres undefined), the inhibition at 6.25 µg/mL [1] is reported as 14%.
With `COc1nc2ccc(Br)cc2cc1C(NCc1ccncc1)c1ccccc1` (centres undefined) the inhibition at 6.25 µg/mL [1] was 17%.
With `CCOC(=O)C1CCCN1C(c1ccccc1)c1cc2cc(Br)ccc2nc1OC` (centres undefined) the inhibition at 6.25 µg/mL [1] was 18%.
Work on `CCOC(=O)C(c1cccc2ccccc12)C(c1ccccc1)c1cc2cc(Br)ccc2nc1OC` (mixture of isomers) yielded an inhibition at 6.25 µg/mL [1] of 0%.
In the case of `COC(=O)C(C(=O)n1cccn1)C(c1ccccc1)c1cc2cc(Br)ccc2nc1OC` (mixture of isomers), the inhibition at 6.25 µg/mL [1] is reported as 22%.
`COc1nc2ccc(Br)cc2cc1C(Nc1ccc2oc(=O)ccc2c1)c1ccccc1` (racemic) showed a Growth_index [2] of 48, a viability at 24 h, 1 ug/100 mL [3] of 100% and a Growth_index [4] of 15. It also gave an MIC [5] of 6.25 µg/mL (≈ 12.8 µM), a Growth_index [6] of 37 and an inhibition at 6.25 µg/mL [1] of 92.5%. It also gave a viability at 24 h, 10 ug/100 mL [7] of 100%, a Growth_index [8] of 27 and a Growth_index [9] of 53. The Growth_index [10] was 45, the Growth_index [11] was 53 and the viability at 72 h, 10 ug/100 mL [12] was 100%. It also gave a Growth_index [13] of 55, a Growth_index [14] of 52 and a viability at 72 h, 1 ug/100 mL [15] of 100%. The inhibition of growth at 6.25 µg/mL [16] was 92.5%.
With `COc1nc2ccc(Br)cc2cc1C(c1ccccc1)n1cccn1` (racemic) the Growth_index [2] was 0, the viability at 24 h, 1 ug/100 mL [3] was 71% and the Growth_index [4] was 1. The MIC [5] was 6.25 µg/mL (≈ 15.9 µM), the Growth_index [6] was 0 and the inhibition at 6.25 µg/mL [1] was 99.5%. It also gave a viability at 24 h, 10 ug/100 mL [7] of 75%, a Growth_index [8] of 0 and a Growth_index [9] of 0. For the same compound, the Growth_index [10] was 0, the Growth_index [11] was 0 and the viability at 72 h, 10 ug/100 mL [12] was 98%. The Growth_index [13] was 0, the Growth_index [14] was 0 and the viability at 72 h, 1 ug/100 mL [15] was 100%. For the same compound, the inhibition of growth at 6.25 µg/mL [16] was 99.5%.
`COc1nc2ccc(Br)cc2cc1C(c1ccccc1)n1ccnc1` (racemic) gave a Growth_index [2] of 33, a viability at 24 h, 1 ug/100 mL [3] of 74% and a Growth_index [4] of 12. For the same compound, the MIC [5] was 6.25 µg/mL (≈ 15.9 µM), the Growth_index [6] was 25 and the inhibition at 6.25 µg/mL [1] was 94.2%. For the same compound, the viability at 24 h, 10 ug/100 mL [7] was 56%, the Growth_index [8] was 22 and the Growth_index [9] was 35. For the same compound, the Growth_index [10] was 28, the Growth_index [11] was 35 and the viability at 72 h, 10 ug/100 mL [12] was 67%. It also gave a Growth_index [13] of 56, a Growth_index [14] of 34 and a viability at 72 h, 1 ug/100 mL [15] of 67%. The inhibition of growth at 6.25 µg/mL [16] was 94.2%.
`NNC(=O)c1ccncc1` [ISONIAZID] showed an inhibition of growth at 6.25 µg/mL [16] of 99.3%.
